M1 antag = antagonists of rat M1 muscarinic receptor; B-score at 10 µM; CHO-M1 cells, Fluo-4 calcium, ACh EC80 antagonist mode; stronger effect = lower value; 3.4% of 64,000 active;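 active = calcium fluorescence response, raw or row-and-column corrected B-score, differing from the plate sample mean either way at a set confidence level, mostly lower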
M1 ag = M1 muscarinic receptor agonists, primary screen, CHO-M1 cells, Fluo-4 calcium, agonist mode; Muscarinic acetylcholine receptor M1; Fluo-4 calcium fluorescence; stronger effect = higher value; B-score at 10 µM; 3% of 64,000 active; AID 626, 2007;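 active = fluorescence rise, raw or as B-score row- and column-corrected plate score, outside the 99.7% band of its plate's samples, either direction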
S1P1 ag pot = S1P1 agonists and agonism potentiators, primary screen, cell-based, primary and confirmation screens, CRE-bla reporter. S1P1 CRE-bla cells, forskolin, beta-lactamase FRET, potentiator mode; S1P1 agonist co-added at EC20, 2 nM; 100% = saturating reference agonist, 0% = basal. activation, % at 9.5 µM. 0.57% of 56,000 active. AID 449, 2006;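 active = activation above a cutoff set at the mean activation of all tested compounds plus 3 SD, cut at about 54% in these data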;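 note: forskolin at 4 µM as EC80 and the EC20 agonist is SEW2871; 100% = SEW2871 at its EC100 plus forskolin at EC80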
Target sequence (P21453 whole entry, looked up): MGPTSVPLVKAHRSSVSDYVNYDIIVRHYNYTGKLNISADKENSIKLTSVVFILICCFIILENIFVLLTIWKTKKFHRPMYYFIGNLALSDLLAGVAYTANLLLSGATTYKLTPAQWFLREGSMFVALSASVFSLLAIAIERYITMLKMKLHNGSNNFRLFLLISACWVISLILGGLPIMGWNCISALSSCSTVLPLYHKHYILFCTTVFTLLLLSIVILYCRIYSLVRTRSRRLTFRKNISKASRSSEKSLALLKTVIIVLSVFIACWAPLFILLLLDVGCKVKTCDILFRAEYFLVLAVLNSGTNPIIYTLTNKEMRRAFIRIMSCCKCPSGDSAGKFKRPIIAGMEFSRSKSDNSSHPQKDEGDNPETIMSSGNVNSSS
D1 mod = D1 CRE-luciferase signal change, two-sided – cell-based, HEK293 D1, dopamine EC30, D1 allosteric modulator project, primary screen | dopamine EC30 potentiation; actives deviate in either direction | B-score at 10 µM | 5.9% of 58,000 active | AID 641, 2007;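 active = luminescence count or its row- and column-corrected plate score outside the 99.7% band of the plate's sample wells, on either side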
S1P3 ag = human S1P3 receptor agonists, primary screen, cell-based, primary and confirmation, NFAT-BLA reporter | Sphingosine 1-phosphate receptor 3 (Homo sapiens), Q99500 | S1P3 NFAT-BLA reporter cells, agonism, FRET ratio; relative to 1 µM S1P, basal subtracted | activation, % at 4.5 µM | 0.1% of 60,000 active;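 active = activation above the screen-wide mean plus 3 SD, cut at about 4.5% in these data, passing the limit was not always enough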
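Measure – % activation relative to 1 µM S1P (100%), per plate · System – stable CHO line with human S1P3, Gα16, NFAT-BLA reporter · Timing – cells plated overnight, compound 4 h 37 °C, substrate 2 h RT · Technique – fluorescent BLA substrate, ex 405 nm, em 460/535 nm ratio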
D1 PAM confirm = D1 receptor positive allosteric modulators, retest, confirmation, cell-based, HEK293 D1, CRE-luciferase, duplicate | shares compounds with D1 mod | 88% of 2,200 active | luminescence at 10 µM | AID 642, 2007 | dopamine EC30 potentiation; stronger effect = higher value;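 active = luminescence in either of two replicates above the same-plate mean plus 3 SD of the low-dose dopamine control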
D1 no dopamine = D1 receptor agonism without dopamine, confirmation, mechanism study for D1 allosteric modulator project, cell-based, HEK293 D1, CRE-luciferase, secondary assay 1 | shares compounds with D1 mod | luminescence, no dopamine; stronger effect = higher value | luminescence at 10 µM | 0.8% of 1,900 active; in the data active = luminescence above about 3900
Isoprot counter = counter-screen for D1 modulators: isoproterenol response in HEK293 cells; 63% of 2,200 active; HEK293 D1 CRE-luciferase, isoproterenol EC30 counter-screen; calls only at 10 µM; shares compounds with D1 mod;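 active = luminescence in either replicate above plate mean of wells with a partly effective reference agonist dose plus 3 SD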;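 note: isoproterenol raises cAMP through native beta-adrenoceptor Gs so signal bypasses D1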
Numbers without * were called inactive; i = inactive; / = no result given; + = active, no number. Only some compounds are listed: those with a hit (about 11% of all), similar ones and a draw of the others.

SMILES	M1 antag	M1 ag	S1P1 ag pot	D1 mod	S1P3 ag	D1 PAM confirm	D1 no dopamine	Isoprot counter
COC(=O)c1ccc(CSc2nc3c(cnn3-c3ccc(Cl)cc3)c(=O)[nH]2)o1	0.02	1.7	12	1.5	0	/	/	/
CCSc1oc(-c2cccs2)nc1S(=O)(=O)c1ccccc1	-0.36	-0.34	-4	15*	-1	18740*	1592	+
CCOC(=O)c1[nH]cnc1C(=O)Nc1ccccn1	0.059	0.37	-12	4*	-1	10664*	1452	i
COc1nccc(Nc2ccccc2)c1C#N	0.44	-0.24	-10	6.6*	-1	14732*	/	+
COc1ccc(S(=O)(=O)Nc2ccc3c(c2)OCO3)cc1OC	0.37	0.37	-3	3.1*	0	9304*	1612	i
CN1CCC(N(C)C(=O)c2ccccc2Nc2ccc(SC(F)F)cc2)CC1	-0.78	-0.29	6	-0.91	-1	/	/	/
CC1(C)Cc2c(sc3c2c(=N)n(Cc2ccco2)c(=O)n3Cc2ccc(Cl)cc2)CO1	-0.048	0.0031	/	25*	/	24660*	1604	+
CCCCC1CC1C(=O)Nc1ncc2c(n1)CC(C)(C)CC2=O (stereo not given)	-0.33	0.015	/	0.19	-1	/	/	/
O=C(COC(=O)CCC(=O)c1ccc(Cl)cc1)NCC1CCCO1 (stereo not given)	2	-0.82	13	/	1	/	/	/
O=C(NCCN1C(=O)C2C3C=CC(C3)C2C1=O)Nc1ccccc1O (stereo not given)	0.07	0.7	-18	-0.37	-1	/	/	/
Cc1sc2ncnc(SCc3ccco3)c2c1C	0.2	1.4	-14	0.53	0	/	/	/
CCOCCn1c(N(C)Cc2ccccc2)nc2c1c(=O)[nH]c(=O)n2C	1	-0.098	/	/	/	/	/	/
CCn1c(SCc2nc(-c3ccc(OC)c(OC)c3)no2)nnc1-c1cccs1	-1	0	/	5.3*	0	11432*	1604	+
C=CCn1c(N2CCCCCC2)nc2c1c(=O)[nH]c(=O)n2C	-0.53	-0.14	-14	6.4*	0	12744*	1604	+
CCC(C)NC(=O)C1=C(C)C(=O)OC12CCC(C)CC2 (stereo not given)	0.64	-0.66	-6	-0.3	0	/	/	/
O=C(c1nc2nc(-c3ccc(Cl)cc3)cc(C(F)(F)F)n2n1)N1CCOCC1	0.51	1.3	-2	2.9*	-1	8024*	1772	+
CC1(C)Cc2c(c(-c3ccco3)nc3n[nH]c(N)c23)CO1	-0.095	-0.28	-6	11*	-1	17288*	1464	+
CSC1=NCCN1C(=O)c1ccc(Br)o1	-0.32	-1	-11	5.7*	0	11560*	1672	i
CCOC(=O)CN=C1CC(C)(C)CC2=C1Sc1ncnc(N(C)C)c1N2	-1.4	8.2*	-16	5.4*	0	10372*	1464	+
O=C(c1c(Cl)nc2sccn12)N1CCN(c2cccc(Cl)c2)CC1	0.36	0.36	/	/	/	/	/	/
CCc1c(C)sc(NC(=O)c2cc(-c3cc(OC)ccc3OC)on2)c1C#N	1.2	0.0081	-6	0.74	0	/	/	/
N#Cc1c(N)n(C2CCCCC2)c2nc3ccccc3nc12	0.5	-0.12	-64	3.3*	6	10836*	1704	+
COc1cccc(NC(=O)c2nc3ncccn3n2)c1	-0.07	-0.094	19	-0.15	-1	/	/	/
Cc1ccccc1Cn1c(-c2cncs2)nc2ccccc21	-0.17	-0.17	-14	14*	0	20248*	/	+

Source: PubChem BioAssay
